Measured values: ChEMBL document CHEMBL5104176 (J Med Chem, 2022)
The source made the active and inactive calls. The calls are words filed in the database; no cut-off is given here.

Legend:
D(4) dopamine receptor [1] = target: T1, D(4) dopamine receptor (Homo sapiens, UniProt P21917); assay: Displacement of [3H]N-methylspiperone from human D4.4 receptor expressed in HEK293T cell membrane incubated for 1 hr by MicroBeta scintillation counting method; format: cell membranes
T1 sequence (P21917 whole entry): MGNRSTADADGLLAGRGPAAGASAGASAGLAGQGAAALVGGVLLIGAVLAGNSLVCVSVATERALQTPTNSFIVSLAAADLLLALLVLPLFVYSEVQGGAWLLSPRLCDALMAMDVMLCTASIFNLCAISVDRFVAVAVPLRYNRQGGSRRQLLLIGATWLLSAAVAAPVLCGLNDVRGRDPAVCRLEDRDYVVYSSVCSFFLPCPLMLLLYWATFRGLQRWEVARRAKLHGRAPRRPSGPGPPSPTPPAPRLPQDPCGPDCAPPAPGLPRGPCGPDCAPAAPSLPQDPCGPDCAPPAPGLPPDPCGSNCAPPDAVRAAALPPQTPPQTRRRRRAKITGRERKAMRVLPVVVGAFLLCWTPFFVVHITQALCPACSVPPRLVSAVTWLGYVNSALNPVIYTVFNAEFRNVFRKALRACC

[2] = Selectivity ratio of Ki for displacement of [3H]N-methylspiperone from human D3R expressed in HEK293T cell membrane to Ki for displacement of [3H]N-methylspiperone from human D4.4 receptor expressed in HEK293T cell membrane
D(3) dopamine receptor = D(3) dopamine receptor (Homo sapiens, UniProt P35462); assay: Displacement of [3H]N-methylspiperone from human D3R receptor expressed in HEK293T cell membrane incubated for 1 hr by MicroBeta scintillation counting method; format: cell membranes
Method in brief: (§1)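 Membranes from stably transfected HEK293 cells (hD2L, hD3 or hD4.4), 20 μg (D2, D3) or 30 μg (D4) protein/well. Incubated 1 h at room temperature in EBSS binding buffer, pH 7.4, with 0.4 nM [3H]N-methylspiperone and 10 half-log dilutions in triplicate. 10 μM (+)-butaclamol defines nonspecific binding. GF filtration, scintillation counting. Ki by Cheng–Prusoff from ≥3 experiments; selectivity is the Ki ratio.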

D(2) dopamine receptor = D(2) dopamine receptor (Homo sapiens, UniProt P14416); assay: Displacement of [3H]N-methylspiperone from human D2L receptor expressed in HEK293T cell membrane incubated for 1 hr by MicroBeta scintillation counting method; format: cell membranes
Method in brief: as §1, with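 “counting.” for “counting. Ki by Cheng–Prusoff from ≥3 experiments; selectivity is the Ki ratio.”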

[3] = Selectivity ratio of Ki for displacement of [3H]N-methylspiperone from human D2L receptor expressed in HEK293T cell membrane to Ki for displacement of [3H]N-methylspiperone from human D4.4 receptor expressed in HEK293T cell membrane
U-251 [4] = assay: Cytotoxicity against human U-251 cells assessed as reduction in cell viability at 5 to 50 uM incubated for 24 hrs by MTS assay; format: functional, cell-based; conditions: dose 5-50 µM
Method in brief: (§2)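 Cells seeded at 5,000/well and grown to 80% confluence: T98 and U251 in EMEM with 10% serum; GSC#83 as spheres in serum-free DMEM/F12 with EGF and bFGF. Treated 24 h at 5–50 μM in DMSO, with a DMSO vehicle control. MTS reagent added and formazan absorbance read at 490 nm. n = 6; two-way ANOVA.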

GSC#83 [5] = assay: Cytotoxicity against human GSC#83 cells assessed as reduction in cell viability at 5 to 50 uM incubated for 24 hrs by MTS assay; format: functional, cell-based; conditions: dose 5-50 µM; method in brief: as §2
T98G [6] = assay: Cytotoxicity against human T98G cells assessed as reduction in cell viability at 5 to 50 uM incubated for 24 hrs by MTS assay; format: functional, cell-based; conditions: dose 5-50 µM; method in brief: as §2
GSC#83 [7] = assay: Cytotoxicity against human GSC#83 cells assessed as reduction in cell viability at 10 uM incubated for 24 hrs by MTS assay; format: functional, cell-based; method in brief: as §2
U-251 [8] = assay: Cytotoxicity against human U-251 cells assessed as reduction in cell viability at 10 uM incubated for 24 hrs by MTS assay; format: functional, cell-based; method in brief: as §2
T98G [9] = assay: Cytotoxicity against human T98G cells assessed as reduction in cell viability at 10 uM incubated for 24 hrs by MTS assay; format: functional, cell-based; method in brief: as §2
D(4) dopamine receptor [10] = target: T1, D(4) dopamine receptor; assay: Antagonist activity at D4R (unknown origin) expressed in human HEK293T cells assessed as inhibition of dopamine-induced G0 protein activation pretreated for 10 mins followed by dopamine addition and measured after 2.5 mins by BRET assay; format: functional, cell-based
[11] = target: T2, D(4) dopamine receptor (Homo sapiens) (UniProt P21917); assay: Agonist activity at D4R (unknown origin) expressed in human HEK293T cells assessed as beta arrestin-2 recruitment measured after 2.5 mins by BRET assay relative to control; format: functional, cell-based
T2 sequence (whole entry): T1 sequence (P21917 whole entry)
Method in brief: (§3)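 Transiently transfected HEK293T cells (15 μg plasmid cDNA, polyethyleneimine, 6 h, assayed after 48 h). Gαi1 or GαoA fused to RLuc8 and Gγ2 to mVenus for G protein activation; D4 receptor fused to RLuc8 and β-arrestin to mVenus for recruitment. About 2×10^5 cells/well in PBS with 0.1% glucose and 200 μM Na bisulfite. Coelenterazine H 5 μM. Read 530/485 nm; RLuc8-only background subtracted.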

D(4) dopamine receptor [12] = target: T1, D(4) dopamine receptor; assay: Antagonist activity at D4R (unknown origin) expressed in human HEK293T cells assessed as inhibition of dopamine-induced beta arrestin-2 recruitment pretreated for 10 mins followed by dopamine addition and measured after 2.5 mins by BRET assay; format: functional, cell-based
[13] = target: T2, D(4) dopamine receptor (Homo sapiens); assay: Agonist activity at D4R (unknown origin) expressed in human HEK293T cells assessed as Gi protein activation measured after 2.5 mins by BRET assay relative to control; format: functional, cell-based; method in brief: as §3
[14] = target: T2, D(4) dopamine receptor (Homo sapiens); assay: Agonist activity at D4R (unknown origin) expressed in human HEK293T cells assessed as G0 protein activation measured after 2.5 mins by BRET assay relative to control; format: functional, cell-based; method in brief: as §3
D(4) dopamine receptor [15] = target: T1, D(4) dopamine receptor; assay: Antagonist activity at D4R (unknown origin) expressed in human HEK293T cells assessed as inhibition of dopamine-induced Gi protein activation pretreated for 10 mins followed by dopamine addition and measured after 2.5 mins by BRET assay; format: functional, cell-based
D(4) dopamine receptor [16] = target: T1, D(4) dopamine receptor; assay: Displacement of [3H]7-OH-DPAT from human D4.4 receptor expressed in HEK293T cell membrane incubated for 1.5 hrs by MicroBeta scintillation counting method; format: cell membranes
Method in brief: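 Fresh membranes from HEK293 cells stably expressing hD4.4 (about 50–60 μg protein/well) in 50 mM Tris, 10 mM MgCl2, 1 mM EDTA, pH 7.4. Radioligand was 3 nM final; incubation 1.5 h at room temperature. Nonspecific binding was set with 10 μM (+)-butaclamol; DMSO was 3% final. Ten half-log dilutions were run in triplicate, then filtered. Ki came from IC50 by Cheng–Prusoff, from at least three independent experiments.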

D(3) dopamine receptor, sequence (P35462 whole entry): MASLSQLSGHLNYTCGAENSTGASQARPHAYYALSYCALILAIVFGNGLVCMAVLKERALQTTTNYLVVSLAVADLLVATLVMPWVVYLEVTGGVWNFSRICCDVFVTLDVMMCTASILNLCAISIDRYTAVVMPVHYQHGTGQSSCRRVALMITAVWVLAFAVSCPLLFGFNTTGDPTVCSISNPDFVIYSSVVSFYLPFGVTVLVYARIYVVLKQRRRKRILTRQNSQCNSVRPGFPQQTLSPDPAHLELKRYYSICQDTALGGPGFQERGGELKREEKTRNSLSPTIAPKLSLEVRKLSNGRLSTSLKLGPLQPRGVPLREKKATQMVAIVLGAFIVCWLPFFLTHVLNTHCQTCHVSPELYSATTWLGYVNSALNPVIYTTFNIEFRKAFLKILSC
D(2) dopamine receptor, sequence (P14416 whole entry): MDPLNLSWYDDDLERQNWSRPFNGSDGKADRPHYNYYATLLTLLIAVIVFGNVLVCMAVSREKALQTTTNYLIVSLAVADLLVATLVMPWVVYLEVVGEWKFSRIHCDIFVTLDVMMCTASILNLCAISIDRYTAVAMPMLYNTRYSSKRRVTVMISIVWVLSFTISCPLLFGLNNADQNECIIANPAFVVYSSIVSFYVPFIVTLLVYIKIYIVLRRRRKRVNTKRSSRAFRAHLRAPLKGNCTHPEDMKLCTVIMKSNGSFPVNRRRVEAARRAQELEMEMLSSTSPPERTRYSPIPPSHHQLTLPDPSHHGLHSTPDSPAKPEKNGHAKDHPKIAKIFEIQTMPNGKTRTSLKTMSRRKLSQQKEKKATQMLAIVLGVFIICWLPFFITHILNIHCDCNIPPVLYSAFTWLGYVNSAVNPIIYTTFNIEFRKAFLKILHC

Ki (D(4) dopamine receptor [1])	Ki (D(3) dopamine receptor)	Ki (D(2) dopamine receptor)	Structure (SMILES)	Ratio Ki [2]	Ratio Ki [3]	also measured
0.676 nM	501 nM	550 nM	O=C1CCc2ccccc2N1CCCN1CCN(c2ccc(Cl)cc2Cl)CC1	744	827	
30.2 nM	832 nM	6170 nM	c1ccc(N2CCN(CCCc3nc4ccccc4[nH]3)CC2)cc1	28	204	
23.4 nM	195 nM	282 nM	O=C1CCc2ccccc2N1CCCCCN1CCN(c2ccccc2)CC1	8	12	
1.07 nM	339 nM	355 nM	N#Cc1ccccc1N1CCN(CCCN2C(=O)CCc3ccccc32)CC1	316	331	
1.78 nM	794 nM	1450 nM	Cc1cccc(N2CCN(CCCN3C(=O)CCc4ccccc43)CC2)c1	447	813	
			CCCCC1CCN(CCCN2C(=O)CCc3ccccc32)CC1	631	691	
			O=C1CCc2ccccc2N1CCCN1CCN(c2ccccc2)CC1	457	380	
			Fc1ccc(N2CCN(CCC3OCCc4ccccc43)CC2)cc1 (centres undefined)			Activity (U-251 [4]): Active; Activity (GSC#83 [5]): Active; Activity (T98G [6]): Active; Activity (GSC#83 [7]): Active; Activity (U-251 [8]): Active; Activity (T98G [9]): Active
37.2 nM	813 nM	1700 nM	c1ccc(N2CCN(CCCc3nc4ccccc4o3)CC2)cc1	22	46	
4.47 nM	2290 nM	3980 nM	O=C1CCc2ccccc2N1CCCN1CCN(c2ncccn2)CC1	513	891	
4.17 nM	1550 nM	3090 nM	COc1cccc(N2CCN(CCCN3C(=O)CCc4ccccc43)CC2)c1	372	741	
6.92 nM	8320 nM	20900 nM	COc1ccc(N2CCN(CCCN3C(=O)CCc4ccccc43)CC2)cc1	1200	3020	IC50 (D(4) dopamine receptor [10]): 107 nM; Emax [11]: 0%; IC50 (D(4) dopamine receptor [12]): 389 nM; Emax [13]: 0%; Emax [14]: 0%; IC50 (D(4) dopamine receptor [15]): 269 nM
2.63 nM	562 nM	708 nM	c1ccc(N2CCN(CCCN3CCCc4ccccc43)CC2)cc1	214	269	
1.91 nM	490 nM	724 nM	c1ccc(N2CCN(CCCn3ccc4ccccc43)CC2)cc1	257	380	
6.61 nM	11000 nM	24000 nM	O=C1CCc2ccccc2N1CCCN1CCN(c2ccc([N+](=O)[O-])cc2)CC1	1660	3630	
63.1 nM	1070 nM	12900 nM	O=C1CCc2ccccc2N1CCN1CCN(c2ccccc2)CC1	17	204	
0.692 nM	21.4 nM		O=C1CCc2ccccc2N1CCCN1CCN(c2cccc(Cl)c2Cl)CC1			
1.35 nM	275 nM	398 nM	Cc1ccccc1N1CCN(CCCN2C(=O)CCc3ccccc32)CC1	204	295	
3.55 nM	1260 nM	2510 nM	O=C1CCc2ccccc2N1CCCN1CCN(c2cccc([N+](=O)[O-])c2)CC1	355	708	
0.603 nM	60.3 nM	138 nM	O=C1CCc2ccccc2N1CCCN1CCN(c2ccccc2Cl)CC1	100	229	Ki (D(4) dopamine receptor [16]): 0.513 nM
0.871 nM	631 nM	955 nM	O=C1CCc2ccccc2N1CCCN1CCN(c2ccc(Cl)c(Cl)c2)CC1	725	1100	
4.27 nM	81.3 nM	1120 nM	O=C1CCc2ccccc2N1CCCCN1CCN(c2ccccc2)CC1	19	263	
0.407 nM	129 nM	132 nM	O=C1CCc2ccccc2N1CCCN1CCN(c2ccccc2[N+](=O)[O-])CC1	316	324	
0.617 nM	100 nM	81.3 nM	COc1ccccc1N1CCN(CCCN2C(=O)CCc3ccccc32)CC1	162	132	
			NCCc1ccc(O)c(O)c1			Emax ([11]; filed as agonist): 100%; Emax ([13]; filed as agonist): 100%; Emax ([14]; filed as agonist): 100%
			Cn1nnc2c(C(N)=O)ncn2c1=O			Activity (U-251 [4]): Active; Activity (GSC#83 [5]): Active; Activity (T98G [6]): Active; Activity (GSC#83 [7]): Active; Activity (U-251 [8]): Active; Activity (T98G [9]): Active
12.3 nM	8910 nM	12000 nM	c1ccc(N2CCN(CCCn3cnc4ccccc43)CC2)cc1	719	977	

Structure (SMILES)	Ki (D(4) dopamine receptor [1])	Ki (D(3) dopamine receptor)	Ki (D(2) dopamine receptor)	Ratio Ki [2]	Ratio Ki [3]	also measured
O=C1CCc2ccccc2N1CCCN1CCN(c2cccc(Cl)c2)CC1	1.05 nM	282 nM	759 nM	269	724	Ki (D(4) dopamine receptor [16]): 0.776 nM
c1ccc(N2CCN(CCCc3nc4ccccc4s3)CC2)cc1	10.2 nM	692 nM	1780 nM	68	174	
